Measured values: ChEMBL document CHEMBL1938284, “Synthesis and biological activity of novel organoselenium derivatives targeting multiple kinases and capable of inhibiting cancer progression to metastases” (Eur J Med Chem, 2012)
The source made the active and inactive calls. No cut-off for these calls is given here.

Assays:
[1] = target: Hepatocyte growth factor receptor (Homo sapiens) (UniProt P08581); assay: Inhibition of MET at 1 uM
[2] = target: Epidermal growth factor receptor (Homo sapiens) (UniProt P00533); assay: Inhibition of EGFR at 1 uM
[3] = target: Tyrosine-protein kinase SYK (Homo sapiens) (UniProt P43405); assay: Inhibition of SYK at 1 uM
[4] = target: BDNF/NT-3 growth factors receptor (Homo sapiens) (UniProt Q16620); assay: Inhibition of TRKB at 1 uM
BDNF/NT-3 growth factors receptor (Homo sapiens), sequence (Q16620 32-822 limits assumed): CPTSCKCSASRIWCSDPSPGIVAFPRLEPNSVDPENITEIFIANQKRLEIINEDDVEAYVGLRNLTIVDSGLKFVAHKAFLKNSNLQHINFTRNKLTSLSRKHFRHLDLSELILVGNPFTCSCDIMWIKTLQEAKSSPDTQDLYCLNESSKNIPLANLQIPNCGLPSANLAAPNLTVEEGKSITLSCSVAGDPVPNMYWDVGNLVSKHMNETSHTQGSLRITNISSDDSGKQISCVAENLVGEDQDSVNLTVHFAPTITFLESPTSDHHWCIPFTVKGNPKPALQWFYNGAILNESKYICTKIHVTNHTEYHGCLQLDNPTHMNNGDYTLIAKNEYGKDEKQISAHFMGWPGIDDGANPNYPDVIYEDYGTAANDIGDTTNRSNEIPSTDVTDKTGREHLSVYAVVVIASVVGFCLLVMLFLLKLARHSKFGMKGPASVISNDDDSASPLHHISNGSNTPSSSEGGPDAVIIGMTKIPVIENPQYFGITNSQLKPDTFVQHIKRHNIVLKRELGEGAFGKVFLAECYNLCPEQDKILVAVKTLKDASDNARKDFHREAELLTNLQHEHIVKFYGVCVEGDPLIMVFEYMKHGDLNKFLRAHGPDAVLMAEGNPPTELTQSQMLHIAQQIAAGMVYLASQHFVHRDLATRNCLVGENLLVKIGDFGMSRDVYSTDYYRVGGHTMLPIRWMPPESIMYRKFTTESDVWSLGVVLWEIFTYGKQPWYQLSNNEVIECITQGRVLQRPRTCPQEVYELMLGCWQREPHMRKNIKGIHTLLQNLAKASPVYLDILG

[5] = target: T1, Aurora kinase A (Homo sapiens) (UniProt O14965); assay: Inhibition of Aurora A at 1 uM
T1 sequence (whole entry): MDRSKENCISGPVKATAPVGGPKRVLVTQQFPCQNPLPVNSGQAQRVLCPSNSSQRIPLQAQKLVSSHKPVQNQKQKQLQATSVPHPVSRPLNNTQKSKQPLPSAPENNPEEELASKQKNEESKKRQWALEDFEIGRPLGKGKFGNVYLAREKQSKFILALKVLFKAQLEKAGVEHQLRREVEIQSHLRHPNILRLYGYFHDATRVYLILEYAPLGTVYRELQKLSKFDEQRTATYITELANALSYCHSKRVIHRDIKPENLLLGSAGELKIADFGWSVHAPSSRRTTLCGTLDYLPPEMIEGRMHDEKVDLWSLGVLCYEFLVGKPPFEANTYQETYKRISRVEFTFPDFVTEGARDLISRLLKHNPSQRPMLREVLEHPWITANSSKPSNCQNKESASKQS

[6] = Antiproliferative activity against human MDA231 cells after 72 hrs by MTT assay; assay type: functional, cell-based; conditions: MDA-MB-231, 72 h
How it was run: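 MTT read-out on MDA-231 cells. 1×10^3 exponentially growing cells seeded and incubated 24, 48 and 72 h. Medium replaced with 1 mg/mL MTT for 3–4 h at 37 °C.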

[7] = target: Platelet-derived growth factor receptor beta (Homo sapiens) (UniProt P09619); assay: Inhibition of PDGFRbeta at 1 uM
MDA-MB-231 [8] = assay: Cytotoxicity against human MDA231 cells at 10 uM; assay type: functional, cell-based
MDA-MB-231 [9] = assay: Inhibition of free radical generation in human MDA231 cells by CM-H2DCFDA based fluorometric analysis; assay type: functional, cell-based
[10] = target: Tyrosine-protein kinase Lyn (Homo sapiens) (UniProt P07948); assay: Inhibition of LYN at 1 uM
Tyrosine-protein kinase Lyn (Homo sapiens), sequence (P07948 2-512 limits assumed): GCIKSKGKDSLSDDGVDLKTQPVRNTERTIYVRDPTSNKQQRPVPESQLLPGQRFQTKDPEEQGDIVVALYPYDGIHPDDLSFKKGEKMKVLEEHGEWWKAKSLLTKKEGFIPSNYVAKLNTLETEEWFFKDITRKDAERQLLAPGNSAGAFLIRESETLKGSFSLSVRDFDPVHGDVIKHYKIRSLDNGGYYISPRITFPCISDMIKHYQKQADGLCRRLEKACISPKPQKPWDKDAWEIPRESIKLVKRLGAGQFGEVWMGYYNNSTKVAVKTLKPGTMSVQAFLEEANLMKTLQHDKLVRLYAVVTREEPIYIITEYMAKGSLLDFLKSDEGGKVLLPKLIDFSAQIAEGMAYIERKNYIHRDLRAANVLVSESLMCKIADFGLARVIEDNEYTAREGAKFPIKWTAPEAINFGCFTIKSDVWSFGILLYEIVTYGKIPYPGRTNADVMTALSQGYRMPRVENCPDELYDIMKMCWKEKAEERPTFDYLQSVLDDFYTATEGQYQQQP

[11] = target: Serine/threonine-protein kinase pim-1 (Homo sapiens) (UniProt P11309); assay: Inhibition of PIM1 at 1 uM
Serine/threonine-protein kinase pim-1 (Homo sapiens), sequence (P11309 whole entry, looked up): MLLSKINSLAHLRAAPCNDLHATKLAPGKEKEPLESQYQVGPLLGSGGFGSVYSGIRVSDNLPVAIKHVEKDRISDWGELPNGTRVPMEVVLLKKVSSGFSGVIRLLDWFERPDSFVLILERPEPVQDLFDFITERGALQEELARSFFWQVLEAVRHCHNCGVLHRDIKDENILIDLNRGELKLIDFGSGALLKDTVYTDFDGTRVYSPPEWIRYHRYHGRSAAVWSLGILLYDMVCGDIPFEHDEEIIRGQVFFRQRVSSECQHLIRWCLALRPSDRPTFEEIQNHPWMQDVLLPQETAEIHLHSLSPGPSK

[12] = target: T2, Serine/threonine-protein kinase Sgk3 (Homo sapiens) (UniProt Q96BR1); assay: Inhibition of SGK3 at 1 uM
T2 sequence (whole entry): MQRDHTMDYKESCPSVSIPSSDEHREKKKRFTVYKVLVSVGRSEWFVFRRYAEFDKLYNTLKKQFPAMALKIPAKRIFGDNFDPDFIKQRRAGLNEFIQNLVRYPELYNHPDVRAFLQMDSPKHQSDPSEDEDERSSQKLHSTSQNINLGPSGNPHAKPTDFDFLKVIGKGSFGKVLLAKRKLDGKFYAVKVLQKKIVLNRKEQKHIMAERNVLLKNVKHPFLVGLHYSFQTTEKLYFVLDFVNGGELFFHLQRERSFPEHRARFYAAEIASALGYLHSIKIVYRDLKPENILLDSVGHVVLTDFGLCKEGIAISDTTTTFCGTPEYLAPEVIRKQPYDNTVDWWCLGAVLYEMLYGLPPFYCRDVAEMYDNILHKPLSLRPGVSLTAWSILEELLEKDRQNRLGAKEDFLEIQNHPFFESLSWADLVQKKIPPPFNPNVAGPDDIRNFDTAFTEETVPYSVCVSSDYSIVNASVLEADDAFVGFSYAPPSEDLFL

[13] = target: Cyclin-dependent kinase 1/cyclin B1 (Homo sapiens) (UniProt P06493+P14635); assay: Inhibition of CDK1/cyclin B at 1 uM; assay type: protein-complex assay
Cyclin-dependent kinase 1/cyclin B1 (Homo sapiens), sequence (P06493 whole entry, looked up): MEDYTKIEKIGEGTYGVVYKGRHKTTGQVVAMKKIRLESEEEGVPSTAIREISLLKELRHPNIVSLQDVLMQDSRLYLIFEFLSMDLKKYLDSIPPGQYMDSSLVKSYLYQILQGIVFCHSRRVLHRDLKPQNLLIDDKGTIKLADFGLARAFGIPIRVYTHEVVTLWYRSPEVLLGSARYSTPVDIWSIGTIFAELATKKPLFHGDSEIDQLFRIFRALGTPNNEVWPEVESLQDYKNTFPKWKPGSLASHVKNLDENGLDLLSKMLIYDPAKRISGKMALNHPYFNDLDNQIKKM
Cyclin-dependent kinase 1/cyclin B1 (Homo sapiens), sequence (P14635 whole entry, looked up): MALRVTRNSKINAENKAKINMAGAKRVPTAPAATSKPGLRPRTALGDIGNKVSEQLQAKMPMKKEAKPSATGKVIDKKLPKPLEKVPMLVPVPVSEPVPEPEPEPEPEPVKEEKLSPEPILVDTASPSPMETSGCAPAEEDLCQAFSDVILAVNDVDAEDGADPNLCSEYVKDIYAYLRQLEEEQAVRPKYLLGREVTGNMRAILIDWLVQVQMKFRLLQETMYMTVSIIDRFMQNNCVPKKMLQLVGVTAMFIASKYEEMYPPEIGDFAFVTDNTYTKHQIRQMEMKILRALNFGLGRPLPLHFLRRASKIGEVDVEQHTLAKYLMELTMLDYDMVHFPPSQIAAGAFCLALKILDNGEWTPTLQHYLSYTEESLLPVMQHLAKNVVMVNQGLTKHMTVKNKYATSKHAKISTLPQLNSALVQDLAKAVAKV

[14] = target: Tyrosine-protein kinase Fyn (Homo sapiens) (UniProt P06241); assay: Inhibition of FYN at 1 uM
[15] = target: T3, Ephrin type-A receptor 1 (Homo sapiens) (UniProt P21709); assay: Inhibition of EPHA1 at 1 uM
T3 sequence (whole entry): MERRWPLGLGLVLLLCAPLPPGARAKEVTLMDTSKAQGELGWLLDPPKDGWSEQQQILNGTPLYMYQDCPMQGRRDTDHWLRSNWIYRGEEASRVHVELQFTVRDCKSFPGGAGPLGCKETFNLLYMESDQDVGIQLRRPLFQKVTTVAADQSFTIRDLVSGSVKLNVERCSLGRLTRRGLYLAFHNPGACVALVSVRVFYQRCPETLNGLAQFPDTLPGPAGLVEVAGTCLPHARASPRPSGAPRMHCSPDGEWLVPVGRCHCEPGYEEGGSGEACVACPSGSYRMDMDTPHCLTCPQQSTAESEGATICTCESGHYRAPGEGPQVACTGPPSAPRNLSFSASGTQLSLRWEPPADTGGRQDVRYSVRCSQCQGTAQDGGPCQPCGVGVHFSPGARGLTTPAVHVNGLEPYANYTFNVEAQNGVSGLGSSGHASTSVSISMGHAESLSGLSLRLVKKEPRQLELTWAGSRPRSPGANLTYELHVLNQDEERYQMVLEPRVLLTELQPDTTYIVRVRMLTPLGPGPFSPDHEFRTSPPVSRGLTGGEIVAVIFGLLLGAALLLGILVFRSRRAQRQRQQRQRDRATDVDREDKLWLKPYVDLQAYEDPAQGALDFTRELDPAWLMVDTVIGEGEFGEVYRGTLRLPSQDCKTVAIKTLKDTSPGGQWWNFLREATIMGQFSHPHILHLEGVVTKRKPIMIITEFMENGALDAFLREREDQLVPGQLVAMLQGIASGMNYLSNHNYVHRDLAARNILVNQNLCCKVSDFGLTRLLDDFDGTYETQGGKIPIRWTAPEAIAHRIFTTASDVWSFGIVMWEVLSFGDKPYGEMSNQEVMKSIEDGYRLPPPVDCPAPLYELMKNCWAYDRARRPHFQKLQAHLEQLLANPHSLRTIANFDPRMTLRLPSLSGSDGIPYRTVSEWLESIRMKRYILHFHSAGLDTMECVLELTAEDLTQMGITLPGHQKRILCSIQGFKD

[16] = target: Epithelial discoidin domain-containing receptor 1 (Homo sapiens) (UniProt Q08345); assay: Inhibition of DDR1 at 1 uM
MDA231 = assay: Inhibition of lipoxygenase in human MDA231 cells; assay type: cell-based
[17] = Antiinvasive activity in human MDA231 cells at 10 uM after 48 hrs by Matrigel matrix assay; assay type: functional, MDA-MB-231
How it was run: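 Serum-starved MDA-231 cells (30,000) placed with or without compound (10 μM) in the upper compartment of 8-µm Matrigel-coated Boyden chambers. Lower compartment held DMEM 0.2% BSA with 10% serum. Invasion ran 48 h, then invaded cells were fixed, stained and counted under a 40× objective. DMSO normalized to 0% inhibition. Mean ± SD, five experiments.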

[18] = target: Tyrosine-protein kinase receptor Tie-1 (Homo sapiens) (UniProt P35590); assay: Inhibition of TIE1 at 1 uM
Tyrosine-protein kinase receptor Tie-1 (Homo sapiens), sequence (P35590 whole entry): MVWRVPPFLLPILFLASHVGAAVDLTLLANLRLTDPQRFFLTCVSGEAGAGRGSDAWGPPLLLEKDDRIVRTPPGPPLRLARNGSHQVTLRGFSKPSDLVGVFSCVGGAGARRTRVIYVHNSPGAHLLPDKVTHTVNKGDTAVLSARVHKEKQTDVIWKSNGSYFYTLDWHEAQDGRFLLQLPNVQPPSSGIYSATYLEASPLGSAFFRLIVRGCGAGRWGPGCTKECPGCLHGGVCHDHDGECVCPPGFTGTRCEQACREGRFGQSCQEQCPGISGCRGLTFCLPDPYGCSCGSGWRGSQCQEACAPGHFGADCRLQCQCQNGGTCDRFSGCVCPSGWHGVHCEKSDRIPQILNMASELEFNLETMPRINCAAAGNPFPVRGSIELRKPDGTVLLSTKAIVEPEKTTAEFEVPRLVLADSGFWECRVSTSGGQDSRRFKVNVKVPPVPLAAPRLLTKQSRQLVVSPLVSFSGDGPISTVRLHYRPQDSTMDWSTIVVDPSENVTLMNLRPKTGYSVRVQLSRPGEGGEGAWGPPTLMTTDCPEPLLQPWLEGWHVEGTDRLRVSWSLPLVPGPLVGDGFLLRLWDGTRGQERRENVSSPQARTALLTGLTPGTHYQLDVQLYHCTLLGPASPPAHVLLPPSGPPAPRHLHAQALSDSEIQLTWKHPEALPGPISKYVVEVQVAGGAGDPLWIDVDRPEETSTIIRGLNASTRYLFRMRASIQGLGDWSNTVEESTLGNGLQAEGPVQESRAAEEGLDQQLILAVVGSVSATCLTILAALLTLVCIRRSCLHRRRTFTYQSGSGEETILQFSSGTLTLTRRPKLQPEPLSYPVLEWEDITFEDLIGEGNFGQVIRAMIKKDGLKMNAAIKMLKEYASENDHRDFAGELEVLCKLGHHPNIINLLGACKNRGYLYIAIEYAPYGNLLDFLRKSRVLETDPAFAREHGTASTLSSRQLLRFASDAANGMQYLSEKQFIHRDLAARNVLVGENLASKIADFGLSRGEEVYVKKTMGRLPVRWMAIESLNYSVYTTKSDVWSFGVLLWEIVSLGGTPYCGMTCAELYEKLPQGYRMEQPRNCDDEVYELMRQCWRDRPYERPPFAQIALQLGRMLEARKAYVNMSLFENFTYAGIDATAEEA

Hepatocyte growth factor receptor (Homo sapiens), sequence (P08581 whole entry): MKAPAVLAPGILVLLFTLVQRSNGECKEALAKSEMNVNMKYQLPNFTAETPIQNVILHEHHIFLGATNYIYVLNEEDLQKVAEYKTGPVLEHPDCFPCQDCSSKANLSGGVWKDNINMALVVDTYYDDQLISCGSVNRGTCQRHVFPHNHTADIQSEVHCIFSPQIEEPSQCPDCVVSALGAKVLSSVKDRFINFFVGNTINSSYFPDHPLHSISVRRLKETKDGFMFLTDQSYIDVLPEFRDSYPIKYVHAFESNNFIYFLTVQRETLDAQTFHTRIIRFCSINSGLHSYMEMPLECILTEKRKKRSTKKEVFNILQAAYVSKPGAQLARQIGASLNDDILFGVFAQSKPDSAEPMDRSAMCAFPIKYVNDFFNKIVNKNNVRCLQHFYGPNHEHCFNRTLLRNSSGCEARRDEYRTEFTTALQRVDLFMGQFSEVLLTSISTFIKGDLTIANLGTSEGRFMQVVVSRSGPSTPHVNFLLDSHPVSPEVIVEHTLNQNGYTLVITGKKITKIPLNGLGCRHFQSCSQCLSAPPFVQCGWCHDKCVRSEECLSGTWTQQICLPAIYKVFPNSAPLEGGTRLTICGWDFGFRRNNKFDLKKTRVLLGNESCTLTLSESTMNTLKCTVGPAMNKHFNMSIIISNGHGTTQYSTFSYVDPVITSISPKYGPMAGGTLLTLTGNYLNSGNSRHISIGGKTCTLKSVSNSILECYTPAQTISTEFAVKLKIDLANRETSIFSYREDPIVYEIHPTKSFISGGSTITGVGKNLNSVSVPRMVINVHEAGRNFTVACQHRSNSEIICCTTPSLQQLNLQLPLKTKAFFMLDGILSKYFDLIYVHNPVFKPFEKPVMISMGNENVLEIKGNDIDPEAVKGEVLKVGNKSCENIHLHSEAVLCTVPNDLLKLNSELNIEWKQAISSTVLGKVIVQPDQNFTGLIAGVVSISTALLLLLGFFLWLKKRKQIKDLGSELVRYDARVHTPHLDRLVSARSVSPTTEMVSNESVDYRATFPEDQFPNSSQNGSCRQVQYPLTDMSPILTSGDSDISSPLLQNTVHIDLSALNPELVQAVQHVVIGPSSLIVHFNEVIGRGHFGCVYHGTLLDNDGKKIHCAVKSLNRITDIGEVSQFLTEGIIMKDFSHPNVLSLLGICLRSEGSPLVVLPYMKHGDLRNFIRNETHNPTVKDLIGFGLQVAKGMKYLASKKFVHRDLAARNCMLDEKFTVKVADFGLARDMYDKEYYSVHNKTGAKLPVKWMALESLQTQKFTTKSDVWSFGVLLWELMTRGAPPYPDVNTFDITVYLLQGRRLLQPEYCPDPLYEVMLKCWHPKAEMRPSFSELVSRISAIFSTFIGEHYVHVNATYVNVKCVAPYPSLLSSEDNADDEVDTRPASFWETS

Row | SMILES | inhibition [1] [%] | inhibition [2] [%] | inhibition [3] [%] | inhibition [4] [%] | inhibition [5] [%] | IC50 [6] [µM] | inhibition [7] [%] | Activity (MDA-MB-231 [8]) | inhibition (MDA-MB-231 [9]) | inhibition [10] [%] | inhibition [11] [%] | inhibition [12] [%] | inhibition [13] [%] | inhibition [14] [%] | inhibition [15] [%] | inhibition [16] [%] | inhibition (MDA231) | Activity [17] [%] | inhibition [18] [%]
1 | CC(=O)OC[C@H]1O[C@@H](NC(=O)CCCn2[se]c3ccccc3c2=O)[C@H](OC(C)=O)[C@@H](OC(C)=O)[C@@H]1OC(C)=O | 0 | 0 | 0 | 0 | 0 | 18.9 | 0 | inactive | inactive | 0 | 0 | 0 | 0 | 0 | 0 | 0 | inactive | 50 | 0
2 | O=c1c2ccccc2[se]n1-c1ccccc1 [EBSELEN] | 0 | 0 | 0 | 0 | 0 | 42.3 | 0 |  |  | 0 | 0 | 0 | 0 | 0 | 0 | 0 |  |  | 0
3 | O=C(CCCn1[se]c2ccccc2c1=O)N[C@@H]1O[C@H](CO)[C@@H](O)[C@H](O)[C@H]1O | 0 | 0 | 0 | 0 | 0 | 20.4 | 0 | inactive | inactive | 0 | 0 | 0 | 0 | 0 | 0 | 0 | inactive | 50 | 0
4 | CC(=O)OC[C@H]1O[C@@H](O[C@H]2[C@H](OC(C)=O)[C@@H](OC(C)=O)[C@H](n3[se]c4ccccc4c3=O)O[C@@H]2COC(C)=O)[C@H](OC(C)=O)[C@@H](OC(C)=O)[C@H]1OC(C)=O | 0 | 0 | 0 | 0 | 0 |  | 0 | inactive | inactive | 0 | 0 | 0 | 0 | 0 | 0 | 0 | inactive | 50 | 0
